# Test results: ChEMBL document CHEMBL4196194, “De Novo Design of α-Helical Lipopeptides Targeting Viral Fusion Proteins: A Promising Strategy for Relatively Broad-Spectrum Antiviral Drug Discovery” (J Med Chem, 2018)
# Active and inactive are the calls of the source. No cut-off for these calls is given here. Where a SMILES comes first, the peptide text is derived from it. [ ]: non-standard residue; d: D form. The star is where a group is joined. Palmitoyl = CCCCCCCCCCCCCCCC(=O)*; βAla = NCCC(=O)O
# Legend:
# Influenza A virus [1] = experiment: Antiviral activity against influenza A virus assessed as inhibition of viral replicon activity incubated for 30 hrs by firefly luciferase reporter gene assay; assay type: functional, organism-based
# Method in brief: (§1)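 HEK293T cells (2.5 × 10^4/well) transfected with plasmids for NP, PB1, PB2, PA plus p0LN-S-Luc firefly and pRL-SV40 Renilla reporters; serially diluted compound added 6 h post-transfection, luciferase read after 30 h by Dual-Glo. Activity = firefly/Renilla ratio; % inhibition normalized to positive and negative controls, curve-fitted; three independent measurements.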
# Influenza A virus [2] = experiment: Inhibition of influenza A virus infected in MDCK cells assessed as inhibition of viral load treated with compound at 0 to 10 hrs post-infection by RT-qPCR method based time of addition assay; assay type: functional
# Method in brief: (§2)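 MDCK cells (2.0 × 10^5/well) washed with PBS, virus adsorbed (MOI 0.05) 60 min at 4 °C, washed, then compound present only during 0–10, 0–2, 2–5, 5–8 or 8–10 h postinfection; cultured in fresh medium to 10 h, total RNA extracted, viral load by absolute one-step RT-qPCR; triplicate, versus PBS control.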
# Influenza A virus [3] = experiment: Inhibition of influenza A virus infected in MDCK cells assessed as inhibition of viral load treated with compound at 0 to 2 hrs post-infection by RT-qPCR method based time of addition assay; assay type: functional; method in brief: as §2
# Influenza A virus [4] = experiment: Inhibition of influenza A virus infected in MDCK cells assessed as inhibition of viral load treated with compound at 2 to 5 hrs post-infection by RT-qPCR method based time of addition assay; assay type: functional, organism-based; method in brief: as §2
# Influenza A virus [5] = experiment: Inhibition of influenza A virus infected in MDCK cells assessed as inhibition of viral load treated with compound at 5 to 8 hrs post-infection by RT-qPCR method based time of addition assay; assay type: functional, organism-based; method in brief: as §2
# Influenza A virus [6] = conditions: A/Puerto Rico/8/1934(H1N1), 0.1 to 1000 uM
# Influenza A virus [7] = conditions: Hong Kong/8/1968(H3N2), 0.1 to 1000 uM
# [8] = Inhibition of MERS-CoV spike protein-mediated cell-cell fusion in 293T/MERS/EGPF cells assessed as reduction in cell fusion incubated for 4 hrs by inverted fluorescence microscopy; assay type: cell-based, Middle East respiratory syndrome-related coronavirus
# Method in brief: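 Huh-7 cells expressing DPP4 plated 5 × 10^4/well, 5 h at 37 °C; serially diluted peptide added, then 293T cells carrying MERS-CoV S and EGFP (or EGFP-only control cells), 1 × 10^4/well. After 4 h coculture at 37 °C, fused and unfused effector cells counted by fluorescence microscopy.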
# [9] = Cytotoxicity in human HuH7 cells assessed as reduction in cell viability incubated for 48 hrs by CCK8 assay; assay type: cell-based, Huh-7
# Method in brief: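 Huh-7 cells (1 × 10^5 cells/mL suspension seeded) grown 12 h at 37 °C, 5% CO2, then serially diluted peptide added for 48 h; untreated blank and Triton X-100 controls. CCK-8 added for 2 h, absorbance at 450 nm.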
# Influenza A virus [10] = experiment: Antiviral activity against Influenza A virus (A/Puerto Rico/8/1934(H1N1)) infected in HEK293T cells assessed as inhibition of viral replicon activity up to 20 uM incubated for 30 hrs by dual-Glo luciferase assay; assay type: functional, organism-based; method in brief: as §1
# Influenza A virus [11] = experiment: Antiviral activity against influenza A virus Hong Kong/8/1968(H3N2) infected in HEK293T cells assessed as inhibition of viral replicon activity up to 20 uM incubated for 30 hrs by dual-Glo luciferase assay; assay type: functional, organism-based; method in brief: as §1
Compound,IC50 (Influenza A virus [1]),inhibition (Influenza A virus [1]),inhibition (Influenza A virus [2]),inhibition (Influenza A virus [3]),inhibition (Influenza A virus [4]),inhibition (Influenza A virus [5]),inhibition (Influenza A virus [6]),inhibition (Influenza A virus [7]),EC50 [8],CC50 at 48 h [9],Activity (Influenza A virus [10]),Activity (Influenza A virus [11])
NC(=O)c1nc(F)cnc1O,26.2 µM,Dose-dependent effect,Active,Active,Active,Active,inactive,inactive,,,,
CC[C@H](C)[C@H](NC(=O)[C@H](Cc1ccc(O)cc1)NC(=O)[C@H](CO)NC(=O)[C@H](CCC(=O)O)NC(=O)[C@H](CCC(=O)O)NC(=O)[C@H](CC(C)C)NC(=O)[C@H](CCCCN)NC(=O)[C@H](CCCCN)NC(=O)[C@@H](NC(=O)[C@@H](NC(=O)[C@H](CCC(=O)O)NC(=O)[C@H](CCC(=O)O)NC(=O)[C@H](CC(C)C)NC(=O)[C@H](CCCCN)NC(=O)[C@H](CCCCN)NC(=O)[C@H](CCSC)NC(=O)[C@H](CCC(=O)O)NC(=O)[C@H](Cc1ccc(O)cc1)NC(=O)[C@H](CCC(=O)O)NC(=O)[C@H](CC(C)C)NC(=O)[C@H](CC(=O)O)NC(=O)[C@H](CC(C)C)NC(=O)[C@H](CC(C)C)NC(=O)[C@@H](NC(=O)[C@@H](NC(=O)[C@H](CC(N)=O)NC(=O)[C@@H](NC(=O)[C@H](CCC(N)=O)NC(=O)[C@@H](NC(=O)[C@H](CC(C)C)NC(=O)[C@H](CO)NC(C)=O)[C@@H](C)O)[C@@H](C)CC)[C@@H](C)O)[C@@H](C)O)C(C)C)C(C)C)C(=O)N[C@@H](CC(=O)O)C(=O)N[C@@H](CC(C)C)C(=O)N[C@@H](CCCCN)C(=O)N[C@@H](CCC(=O)O)C(=O)N[C@@H](CC(C)C)C(N)=O,,,,,,,,,0.15 µM,> 100 µM,inactive,inactive
CCCCCCCCCCCCCCCC(=O)NCCCC[C@H](NC(=O)CCNC(=O)[C@H](CCCCN)NC(=O)[C@H](CCCCN)NC(=O)[C@H](CO)NC(=O)[C@H](Cc1ccccc1)NC(=O)[C@H](CCC(=O)O)NC(=O)[C@H](CCC(=O)O)NC(=O)[C@H](Cc1ccccc1)NC(=O)[C@H](CCCCN)NC(=O)[C@H](CCCCN)NC(=O)[C@H](CO)NC(=O)[C@H](Cc1ccccc1)NC(=O)[C@H](CCC(=O)O)NC(=O)[C@H](CCC(=O)O)NC(=O)[C@H](Cc1ccccc1)NC(=O)[C@H](CCCCN)NC(=O)[C@H](CCCCN)NC(=O)[C@H](CO)NC(=O)[C@H](Cc1ccccc1)NC(=O)[C@H](CCC(=O)O)NC(=O)[C@H](CCC(=O)O)NC(=O)[C@H](Cc1ccccc1)NC(=O)[C@H](CCCCN)NC(=O)[C@H](CCCCN)NC(=O)[C@H](CO)NC(=O)[C@H](Cc1ccccc1)NC(=O)[C@H](CCC(=O)O)NC(=O)[C@H](CCC(=O)O)NC(=O)[C@H](Cc1ccccc1)NC(=O)[C@H](CCCCN)NC(=O)[C@H](CCCCN)NC(=O)[C@H](CO)NC(=O)[C@H](Cc1ccccc1)NC(=O)[C@H](CCC(=O)O)NC(=O)[C@H](CCC(=O)O)NC(=O)[C@H](Cc1ccccc1)NC(C)=O)C(N)=O (Ac-FEEFSKKFEEFSKKFEEFSKKFEEFSKKFEEFSKK[βAla]K(Palmitoyl)-NH2),,,,,,,,,3.11 µM,> 100 µM,,
